Sampled rows, rich in hits. Any-hit rate of the full collection: about 2.1%.
PABP1 MLLE inh – blocks PAM2 peptide binding to the PABP1 MLLE domain; P11940; GST-MLLE / FITC-PAM2 fluorescence polarization; inhibition, % at 20 µM; 360,000 tested, 0.36% active; in the data active = inhibition above about 35%, passing the limit was not always enough
NS3 helicase inh – inhibitors of Hepatitis C virus NS3 helicase. NS3 helicase DNA unwinding, Cy5 molecular beacon fluorescence. inhibition, % at 10.9 µM. 290,000 tested, 0.56% active;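 active = inhibition above the mean of all tested compounds plus 3 SD, set per campaign, cut at about 35% in these data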
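System: Hepatitis C virus NS3 helicase domain fragment enzyme | Reagent: Annealed dual-labelled DNA beacon duplex, ATP-started | Compound dosing: 10.9 µM single point, 0.8% DMSO | Incubation: 1 h reaction at 25 °C, ATP-initiated | Technique: Cy5 fluorescence | Evaluation: Percent inhibition from t60/t0 fluorescence ratio | Benchmarks: Low DMSO, high thioflavine S at 110 µM | Replication: Singlicate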
ZTA DNA inh – blocks Epstein-Barr virus ZTA, an EBNA-1 counter-screen | AID 2234 | inhibition, % at 11 µM | P03206 | ZTA-DNA binding, fluorescence polarization | 320,000 tested, 0.15% active; in the data active = inhibition above about 33%
Target sequence (P03206 whole entry, looked up): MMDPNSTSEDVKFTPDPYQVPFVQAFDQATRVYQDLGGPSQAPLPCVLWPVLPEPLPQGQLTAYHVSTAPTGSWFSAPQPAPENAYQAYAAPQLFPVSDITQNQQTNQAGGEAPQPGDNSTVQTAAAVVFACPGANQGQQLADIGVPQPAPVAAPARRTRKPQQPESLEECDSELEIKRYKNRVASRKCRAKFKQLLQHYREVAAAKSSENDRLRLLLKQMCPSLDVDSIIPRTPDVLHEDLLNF
EBNA-1 inh – blocks EBNA-1 binding to DNA; EBNA-1 DNA binding, fluorescence polarization; inhibition, % at 14.8 µM; 300,000 tested, 0.34% active; in the data active = inhibition above about 28%
eIF4H FP inh – inhibitors of RNA binding by human eIF4H; AID 2012; eIF4H fluorescence polarization binding assay; Q15056; inhibition, % at 35 µM; 290,000 tested, 0.94% active;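 note: calls also rest on retests at 20 µM and on dose response follow-up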
PABP polyA inh – blocks human PABP binding to poly(A) RNA | P11940 | fluorescence polarization | inhibition, % at 35 µM | 290,000 tested, 1% active | AID 2014;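 note: calls also rest on retests at 20 µM and on dose response follow-up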
NS3 helicase cf – confirmation of Hepatitis C virus NS3 helicase inhibitors; shares compounds with NS3 helicase inh; NS3 helicase DNA unwinding, Cy5 molecular beacon fluorescence; inhibition, % at 10.9 µM; 1,600 tested, 31% active; AID 1943;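 active = inhibition above the mean of all tested compounds plus 3 SD, cutoff set per campaign, cut at about 36% in these data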
DNA FID counter – counter-screen for HCV NS3 helicase inhibitors: DNA intercalator displacement. 1,600 tested, 4% active. DNA fluorescent intercalator displacement, fluorescence. inhibition, % at 7.9 µM. shares compounds with NS3 helicase inh. AID 1945; in the data active = inhibition above about 37%;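 note: higher means more displacement of ethidium bromide from the DNA hairpin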
FID counter DR – displaces fluorescent intercalator from DNA, HCV helicase counter-screen; IC50, µM; 120 tested, under 10 active; fluorescent intercalator displacement from DNA, fluorescence; shares compounds with NS3 helicase inh
A number is an active result; – = inactive; ? = inconclusive; · = no result given. Unless noted, the rule behind the calls is not given here.

SMILES	PABP1 MLLE inh	NS3 helicase inh	ZTA DNA inh	EBNA-1 inh	eIF4H FP inh	PABP polyA inh	NS3 helicase cf	DNA FID counter	others
N#C/C(=C(\O)c1cc(Cl)sc1Cl)c1nc2ccccc2[nH]1	–	43	–	–	–	–	–	–
Cc1ccc(S(=O)(=O)N(C(=O)c2ccco2)c2cc3sc(=O)oc3c3ccccc23)cc1	–	40	–	–	–	–	–	–
COc1cc(/C=N/NC(=O)c2ccncc2)ccc1OC(=O)c1cccc(Br)c1	–	–	–	–	–	–	·	·
Cc1ccc(C(=O)N/C(=C/c2ccco2)C(=O)NCc2ccco2)cc1	–	37	–	–	–	–	–	–
Cc1nn(Cc2ccc(Cl)c(Cl)c2)c(C)c1NC(=O)c1cc(-c2ccco2)on1	–	40	–	–	–	–	–	–
COc1ccc(C(=O)CN2CCN(c3cc(C)nc4ccccc34)CC2)cc1	–	–	–	–	–	–	·	·
C[C@@H](CN=[N+]=[N-])CN1CC[C@H](O)CCC1=O	–	37	–	–	–	–	–	–
CC1=C(C(=O)N(C(C)C)C(C)C)CC(CC(=O)NC2CCCCC2)C(=O)N1CCC1=CCCCC1 (configuration not stated)	–	·	·	·	·	·	·	·
Cc1ccccc1CN1C(=O)CS/C1=N/N=C/c1ccco1	–	45	–	–	–	–	–	–
O=C(CNc1cccc2ccccc12)N/N=C/c1ccc(OC(=O)/C=C/c2ccco2)cc1	–	–	·	·	?	–	·	·
Cc1ccccc1CN1CCc2c(OCC(=O)N3CCCc4ccccc43)cccc2C1=O	–	75	–	–	–	–	–	–
CC(C)OC(=O)c1cc2c(ccn2C)n1CC(=O)N(Cc1ccccc1)c1ccc(F)cc1	–	38	–	–	–	–	–	–
CCCCCOc1ccc(C2C(C(=O)c3ccc(C)o3)=C(O)C(=O)N2c2cc(C)on2)cc1 (configuration not stated)	–	63	–	–	–	–	162	–	FID counter DR=–
O=C(CSc1nnc(Cc2ccccc2)o1)NCCN1C(=O)CSC1=O	–	–	–	–	–	–	·	·
COc1cccc2cc(-c3cc(=O)oc4cc(C)c(OCC(C)=O)cc34)oc12	–	–	–	–	–	–	·	·
CCSc1nc2sc3c(c2c(=O)[nH]1)CCc1ccccc1-3	–	–	–	–	–	–	·	·
COc1ccc(C2CC(=O)C(CS(=O)(=O)c3ccccc3)C(=O)C2)cc1 (configuration not stated)	–	43	–	–	–	–	–	–
Cc1cc(C(=O)N/N=C/c2ccc(-c3cccc(Cl)c3Cl)o2)n[nH]1	–	–	–	–	–	–	·	·
Nc1nnn(CC(=O)N/N=C/c2ccc(Cl)cc2Cl)n1	–	–	–	–	–	–	·	·
CCCCOc1ccc2c(c1)C(=O)c1cc(O)ccc1-2	–	–	–	–	–	–	·	·
Nc1c(-c2cccc(Cl)c2)cnn1-c1ccccc1	–	–	–	–	–	–	·	·
CCCC(=O)Nc1cccc(NC(=O)c2ccc([N+](=O)[O-])cc2Cl)c1	–	53	–	–	–	–	–	–
CCOC(=O)/C(C(C)=O)=C1\OC(=O)c2ccccc21	–	44	–	–	–	–	–	–
COc1cc(CNc2ccc(S(N)(=O)=O)cc2)ccc1OCc1ccccc1F	–	·	·	·	·	·	·	·
COc1ccccc1N=Nc1ccc(O)c2ncccc12	–	41	–	–	–	–	–	–
SMILES	PABP1 MLLE inh	NS3 helicase inh	ZTA DNA inh	EBNA-1 inh	eIF4H FP inh	PABP polyA inh	NS3 helicase cf	DNA FID counter	others
COc1ccc(C(=O)OCC(=O)c2ccc(C3CCCCC3)cc2)cc1	–	–	–	–	–	–	·	·
O=C(NC(=S)Nc1ccc(S(=O)(=O)Nc2nccs2)cc1)c1ccccc1F	–	–	–	–	–	–	·	·
COc1cc(/C=C2\C(=O)ON=C2c2ccccc2)cc(Br)c1O	–	38.3	–	–	?	?	–	–
CCCC(C(=O)O)N1C(=O)/C(=C2\C(=O)N(C)c3ccccc32)SC1=S (configuration not stated)	–	·	–	–	–	–	·	·
COC(=O)C(C)Oc1ccc2c(c1)O/C(=C\c1ccco1)C2=O (configuration not stated)	–	–	–	–	–	–	·	·
N#C/C(=C\c1ccc(OCc2ccc(C(=O)O)cc2)cc1)C(=O)NCc1ccccc1	–	39	–	–	–	–	70	–	FID counter DR=–
CCOC(=O)C(N)CSC1CC(=O)N(c2ccc(C(=O)OC)cc2)C1=O (configuration not stated)	–	–	–	–	–	–	·	·
Cc1cc2oc(=O)cc(CN3CCCCC3C)c2cc1C (configuration not stated)	–	36	–	–	–	–	–	–
O=C(CSc1ccc(-c2ccco2)nn1)c1cccc([N+](=O)[O-])c1	–	37.9	–	–	–	–	–	–
COc1cc2cc3c(N)c(C(=O)Nc4sc(C)c(C)c4C#N)sc3nc2cc1OC	–	36.9	–	–	88.7	70.7	49.9	–	FID counter DR=–
CCOC(=O)Nc1nnc(Cc2ccc(Cl)c(Cl)c2)s1	–	–	–	–	–	–	·	·
CC1CCN(C(=O)CN(Cc2ccc(Cl)cc2)S(C)(=O)=O)CC1	–	–	–	–	–	–	·	·
O=C(O)CCn1c(SCCOc2ccccc2)nc2ccccc21	–	40.8	–	–	–	–	–	–
CC1CCN(C(=O)c2ccc(NC3=C(Cl)C(=O)N(Cc4ccccc4)C3=O)cc2)CC1	–	·	·	·	·	·	·	·
Clc1ccc(C2Nc3cccc4cccc(c34)N2)cc1	–	69	–	–	86	55	–	–
COc1cc(C=C2C(=O)c3ccccc3C2=O)cc(OC)c1	–	–	–	–	–	–	·	·
CCOC(=O)C1=C(c2ccccc2)N=c2s/c(=C\c3ccco3)c(=O)n2C1c1cccs1 (configuration not stated)	–	47.6	–	–	–	–	–	–
CCOC(=O)CC(=O)CSc1ccc2nnc(-c3ccc(F)cc3)n2n1	–	38	–	–	–	–	–	–
CC(C)N(C(=O)CSc1ccc(S(=O)(=O)N2CCCCC2)cn1)c1ccccc1	–	·	–	·	·	·	·	·
CC(=O)c1cccc(NC(=S)NC(=O)c2cccc(Cl)c2)c1	–	–	–	–	–	–	·	·
CN(Cc1ccccc1)C(=S)NC(=O)c1ccccc1	–	–	–	–	–	?	·	·
Cc1ccc(NC(N)=S)cc1	–	36.5	–	–	–	–	–	–
Cc1cc(C)c2nc3sc(=Cc4ccc(-c5ccccc5C(=O)O)o4)c(=O)n3c2c1	–	·	·	·	·	·	·	·
COc1cccc(/C=N/NC(=O)CCc2n[nH]c(=O)[nH]c2=O)c1O	–	–	–	–	–	–	·	·
